Laboratory results taken from PMC7614192 (Biomedicine & pharmacotherapy = Biomedecine & …, 2022).

Assays:
[1] = tested on: mouse model of multiple sclerosis; conditions: oral application; cited from earlier work
[2] = tested on: primary human lymphocytes; conditions: primary human lymphocytes in vitro; cited from earlier work
[3] = tested on: CD25 on T lymphocytes; experiment: CD25 activation marker detection; assay type: cell-based, human; conditions: cyclotides; activated PBMC, 24 h, n = 3
Procedure, shortened: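 PBMC (2 × 10^5) were stimulated with anti-CD3/anti-CD28 mAbs (100 ng/mL each) and exposed to test compound for 24 h. Controls were CsA 4.16 μM and camptothecin 300 μM. Stained with anti-CD25-PE plus anti-CD4-APC and read by flow cytometry. Result is the percentage of CD4+ and CD4− T cells expressing CD25, relative to the untreated stimulated control. n = 3, ANOVA/Dunnett.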

[4] = tested on: activated human PBMC / T lymphocytes; experiment: Cell cycle progression by DNA content; assay type: cell-based; conditions: cyclotides, 72 h, PI staining, n = 3
Procedure, shortened: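 PBMC were activated with anti-CD3/anti-CD28 (100 ng/mL each) and incubated 72 h with test compound or CsA. Cells were washed, fixed and permeabilised in 70% ice-cold ethanol, then stained with PI plus RNase. Flow cytometry gave the share of living lymphocytes in each cell-cycle phase, reported as mean of three independent experiments.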

[5] = tested on: CD107a on CD8+ T cells; experiment: CD8+ T cell degranulation; assay type: cell-based, human; conditions: cyclotides; activated PBMC 24 h, PMA/ionomycin 4 h, MFI of CD107a, n = 3
Procedure, shortened: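 Anti-CD3/anti-CD28 (100 ng/mL each) activated PBMC (2 × 10^5) were treated with test compound, CsA (4.16 μM) or camptothecin (300 μM) for 24 h. They were then restimulated with PMA (50 ng/mL) and ionomycin (500 ng/mL) for 4 h. Staining used CD107a-PE with GolgiStop, read by flow cytometry. CD107a MFI is expressed relative to the stimulated control. n = 3.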

[6] = tested on: activated human primary T cells (PBMC); experiment: Cell division tracking using CFSE; assay type: cell-based; conditions: cyclotides, anti-CD3/anti-CD28 stimulated human PBMC, 72 h, n = 3
Procedure, shortened: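 PBMC at 5 × 10^6 cells/mL in PBS were labelled with CFSE (5 mM stock diluted 1/1000) for 10 min at 37 °C, and labelling was stopped by washing in complete medium. Cells (2 × 10^5) were activated with anti-CD3/anti-CD28 (100 ng/mL each) and cultured 72 h with test compound or CsA 4.16 μM. Proliferating cells were read by flow cytometry and normalised to the stimulated control. Mean ± SD, n = 3.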

[7] = tested on: activated human PBMC / T lymphocytes; experiment: Apoptosis and necrosis by annexin V and propidium iodide staining; assay type: cell-based; conditions: cyclotides, annexin V-FITC/PI, n = 3
Procedure, shortened: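 Donor PBMC (2 × 10^5) in RPMI 1640 with 10% heat-inactivated FBS and 2 mM L-glutamine at 37 °C, 5% CO2. Activated with anti-CD3 (HIT3) and anti-CD28 (28.6), 100 ng/mL each, then exposed to test compound. Annexin V-FITC/PI double staining by flow cytometry, normalised to the stimulated control. Camptothecin was the apoptosis control and Triton X-100 (0.5%) the necrosis control. Mean ± SD, n = 3, ANOVA/Dunnett.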

Substance | clinical scores [1] | effect on T cell proliferation [2] | concentration with significant reduction of CD25 expression [3] [µM] | concentration with significant reduction in the number of cells in the G2-phase [4] [µM] | concentration with significant reduction in CD107a levels [5] [µM] | concentration with significant rise in degranulation levels (CD107a) [5] [µM] | concentration with significant reduction in T cell proliferation [6] [µM] | concentration with significant induction of necrosis [7] [µM] | concentration with significant increase in the number of apoptotic cells [7] [µM]
T20K (GLPVCGETCVGGTCNTPGCKCSWPVCTRN; not fully specified; Kalata-B1 cyclic backbone; UniProt P56254 89-117, looked up, variant T20K) | significant delay and reductions in clinical scores | inhibition of T cell proliferation | – | – | – | – | – | – | –
c-CGESCVFIPCITAAIGCSCKKKVCYRNGVIP (bicyclic or more) [caripe 8] | – | – | 10 | 30 | 10 | 3 | 10 | 10 | –
c-CGESCVFIPCFSTVIGCSCKNKVCYRNGVIP (bicyclic or more) [caripe 10] | – | – | 10 | 10 | 10 | – | 10 | – | 10
cyclo-CGESCVFIPCTVTALLGCSCKNKVCYRNGIP (bicyclic or more) [caripe 7] | – | – | 10 | 10 | 10 | – | 10 | 3 | –
c-CGESCVFIPCFTSVFGCSCKDKVCYRNGIP (bicyclic or more) [caripe 13] | – | – | – | – | – | – | 30 | 30 | –
c-CGESCVFIPCFSSVIGCSCKNKVCYRNGVIP (bicyclic or more) [caripe 12] | – | – | – | 30 | – | 3 | 30 | – | 30
c-CGESCVFIPCISTVIGCSCKKKVCYRNGVIP (bicyclic or more) [caripe 11] | – | – | – | 30 | – | 3 | 30 | – | 10
